Only some compounds are listed: those with a hit (about 2.7% of all), similar ones and a draw of the others.
CHO parental Ca: counter-screen: ATP calcium response change in parental CHO cells. parental CHO-K1, ATP-induced calcium, Fluo-8 fluorescence. 0.63% of 330,000 active. inhibition, % at 5.6 µM;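 active = inhibition above that plate's mean sample inhibition plus 3 SD, cut at about 26% in these data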;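 also: 0% = ATP-challenged DMSO wells and 100% = DMSO wells without ATP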
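Test system: parental CHO cells; detection: calcium-sensitive Fluo-8 fluorescence; evaluation: percent inhibition of calcium signal; also added: ATP as calcium-mobilizing challenge; repeats: one well per compound; control set: ATP-challenged DMSO wells low, unchallenged DMSO wells high; compound: single nominal dose of 5.6 µM per compound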
V1aR counter: V1a receptor agonism, counter-screen for OXTR agonists | CHO-V1R cells, Fluo-8 calcium fluorescence, agonist mode; 0% DMSO, 100% 3 nM vasopressin | P37288 | activation, % at 3 µM | AID 2797 | 0.25% of 320,000 active;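 active = activation above the mean activation of all tested compounds plus 3 SD, per screening run, cut at about 20% in these data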;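 also: signal is peak over basal fluorescence ratio across a 100 second FLIPR read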
OXTR agonist: human OXTR agonism. P30559. CHO-OTR cells, Fluo-8 calcium fluorescence; normalized: DMSO 0%, oxytocin 100%. activation, % at 3 µM. 0.32% of 320,000 active;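 active = activation above the mean of all tested compounds plus 3 SD, cutoff set per screening run, cut at about 20% in these data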;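 also: peak over basal fluorescence ratio from a 100 s FLIPR kinetic read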
OX1R antag-1: blocks the human orexin 1 receptor; O43613; OX1R-expressing cells, FRET antagonist read-out; inhibition, % at 6.6 µM; 1.8% of 330,000 active; AID 485270; in the data active = inhibition mostly above about 38%, no sharp cut-off; inactive = mostly below about 40%;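 also: 0% = agonist challenge alone and 100% = reference antagonist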
Target sequence (O43613 whole entry, looked up): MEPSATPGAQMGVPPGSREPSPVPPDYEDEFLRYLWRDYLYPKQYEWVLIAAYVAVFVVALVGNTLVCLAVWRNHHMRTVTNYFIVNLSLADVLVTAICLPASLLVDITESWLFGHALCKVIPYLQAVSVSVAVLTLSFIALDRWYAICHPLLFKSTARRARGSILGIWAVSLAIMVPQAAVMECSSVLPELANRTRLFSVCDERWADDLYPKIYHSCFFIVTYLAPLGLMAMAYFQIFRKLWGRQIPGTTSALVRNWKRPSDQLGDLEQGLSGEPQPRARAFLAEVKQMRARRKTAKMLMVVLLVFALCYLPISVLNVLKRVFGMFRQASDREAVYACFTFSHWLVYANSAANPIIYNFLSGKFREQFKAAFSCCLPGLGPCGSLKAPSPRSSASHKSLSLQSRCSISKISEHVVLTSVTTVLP
OX1R antag-2: antagonists of human orexin 1 receptor. 0.43% of 330,000 active. CHO/OX1R cells, Fluo-8 calcium fluorescence, orexin A. O43613. AID 434989. inhibition, % at 5 µM;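 active = inhibition above its plate's threshold, mean inhibition of all tested compounds on the plate plus 3 SD, cut at about 37% in these data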;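 also: 0% = orexin A challenge wells and 100% = SB-334867-A antagonist wells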
OXTR potentiator: potentiates the human oxytocin receptor response; AID 2445; CHO-OTR cells, Fluo-8 calcium fluorescence, potentiator mode; 0% = oxytocin EC15, 100% = EC100; activation, % at 3 µM; 0.061% of 320,000 active; P30559;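 active = activation above that plate's cutoff, the mean activation of tested compounds plus 3 SD, cut at about 6.6% in these data, passing the limit was not always enough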;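 also: 100% uses oxytocin at 75 nM as the full agonist control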
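Assay system: CHO-OTR cells, human receptor / Also added: oxytocin at about EC15, sub-maximal agonist stimulus / Dosing: single dose, 3.0 µM nominal final compound concentration / Incubation: 6 min pre-incubation, 100 s read / Technique: Fluo-8 calcium dye fluorescence / Read-out: % activation vs EC15 and EC100 oxytocin / Benchmarks: EC15 oxytocin low, 75 nM oxytocin high / Replicates: singlicate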
OX1R Fluo8 conf: confirmation of human orexin 1 receptor antagonists | shares compounds with OX1R antag-2 | CHO/OX1R cells, orexin A calcium Fluo-8 fluorescence | inhibition, % at 5 µM | 38% of 1,100 active | AID 492963; in the data active = inhibition above about 29%;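 also: 0% = agonist challenge alone and 100% = reference antagonist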
CHO Ca triplic: counter-screen: parental CHO calcium response change, triplicate; inhibition, % at 5.6 µM; AID 492965; 9.3% of 1,100 active; shares compounds with OX1R antag-2; parental CHO-K1, ATP-induced calcium, Fluo-8 fluorescence;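 active = inhibition above a per-plate limit, the mean inhibition of that plate's test compounds plus 3 SD, cut at about 25% in these data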;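 also: 0% = ATP challenge with DMSO and 100% = DMSO without ATP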
OX1R HTRF confirm: confirmation of human orexin 1 receptor antagonists, HTRF format. 49% of 1,800 active. shares compounds with OX1R antag-1. inhibition, % at 6.6 µM. OX1R-expressing cells, HTRF antagonist assay; in the data active = inhibition above about 55%;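 also: CHO cells expressing OX1R stimulated with orexin A at about EC80; 0% = agonist challenge alone and 100% = reference antagonist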
CHO-K1 HTRF cnt: counter-screen: parental CHO-K1 HTRF response. 48% of 1,800 active. parental CHO-K1 cells, HTRF counterscreen. inhibition, % at 6.6 µM. shares compounds with OX1R antag-1. AID 493232; in the data active = inhibition above about 17%;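 also: 0% = agonist challenge with vehicle and 100% = vehicle alone without agonist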
The depositor's hits bear a star; nt = no result shown.

SMILES	CHO parental Ca	V1aR counter	OXTR agonist	OX1R antag-1	OX1R antag-2	OXTR potentiator	OX1R Fluo8 conf	CHO Ca triplic	OX1R HTRF confirm	CHO-K1 HTRF cnt
CS(=O)(=O)N(CC(O)Cn1c2ccccc2c2ccccc21)c1ccccc1 (stereo unspecified)	13	2	7	49*	27	-12	36*	-2	44	3
COc1cc(OC)c(OC)cc1/C=C/C(=O)c1ccc(NS(=O)(=O)c2ccc(C)cc2)cc1	-19	1	-1	33	4	-14	nt	nt	nt	nt
COc1ccccc1C(=O)Nc1nc(-c2ccc(S(=O)(=O)N3CCOCC3)cc2)cs1	24	12	14	89*	33	-25	56*	29*	58*	15
C=CCn1c(SCC(=O)Nc2sccc2C(N)=O)nc2sc(C)c(C)c2c1=O	-14	1	2	20	43	-9	-1	-15	nt	nt
O=C(CSc1nnc(CNC(=O)c2cccs2)o1)Nc1ccc(Br)cc1	-16	8	5	1	-23	-5	nt	nt	nt	nt
O=C(Nc1ccccn1)c1ccc2ccccc2n1	-18	-1	-2	86*	-3	4	nt	nt	68*	-5
COC(=O)c1cccc(NC(=O)CSc2nnc(C3CC3)n2C)c1	-1	0	0	4	-23	-5	nt	nt	nt	nt
O=C(Nc1ccccc1)c1ccc(NCC2CCCO2)c([N+](=O)[O-])c1 (stereo unspecified)	-10	7	0	32	-9	-1	nt	nt	nt	nt
CCc1sc(C(=O)Nc2nc(-c3ccccn3)cs2)cc1C	-11	0	0	52*	38	0	19	-7	32	10
CC(=O)O[C@H]1C[C@@]2(C)[C@@H](C[C@@H](O)[C@H]3[C@@]4(C)CC[C@@H](O)[C@@H](C)[C@@H]4CC[C@@]32C)/C1=C(\CCC=C(C)C)C(=O)O	-34	1	0	13	-36	-2	nt	nt	nt	nt
S=c1[nH]nc(-c2cc(-c3ccccc3)n[nH]2)n1/N=C/c1cccs1	-9	-1	-2	88*	53*	-7	27	3	62*	4
COC(=O)C1=C(C)NC2=C(C(=O)CCC2)C1c1cn(Cc2ccc(Br)cc2)nc1-c1ccccc1 (stereo unspecified)	-4	-1	-2	75*	35	-5	1	-18	52	-17
C=CCOc1ccc(C2C(C(=O)c3ccc(C)o3)=C(O)C(=O)N2Cc2cccnc2)cc1 (stereo unspecified)	-13	0	0	4	-13	-7	nt	nt	nt	nt
CSc1ncccc1C(=O)Nc1ccc2nc(C)sc2c1	-16	0	0	18	-29	-8	nt	nt	nt	nt
CCOc1ccccc1NC(=O)C1CCCN1S(=O)(=O)c1ccccc1C(F)(F)F (stereo unspecified)	-21	2	0	79*	76*	-2	39*	-16	85*	-4
COc1ccc(NS(=O)(=O)c2ccc(OC)c(N(C)S(=O)(=O)c3ccc(Cl)cc3)c2)cc1	19	1	0	28	61*	-10	26	25*	nt	nt
CC(C)n1ncc2c(C(=O)NCC(=O)Nc3ccccc3Br)cc(C3CC3)nc21	-35	0	-1	40*	45*	-4	4	-3	44	2
CCc1cc(C(=O)OCC(=O)N2CCC(c3ccccc3)=N2)sc1C	-7	2	1	80*	54*	-4	78*	-4	92*	2
O=C(CSc1ccc(Br)c2cccc(Cl)c12)Nc1ccc(S(=O)(=O)Nc2nccs2)cc1	1	0	-1	97*	80*	-14	74*	-3	90*	9
Cc1c2ccccc2nc2c(F)c(N(C)C)c(F)c(F)c12	5	9	10	82*	50*	-13	71*	16	93*	12
NC(=S)N/N=C/c1ccccc1OCc1cccc(Cl)c1	-5	0	-2	81*	54*	-14	35*	2	81*	14
Cc1ccc(NC2CCCN(C(=O)c3cn(C)c4ccccc34)C2)cc1C (stereo unspecified)	-14	-1	-2	80*	27	-7	23	-12	90*	2
Cc1cccc(OCC(=O)N/N=C\c2cn(C)c3ccccc23)c1	1	2	1	45*	30	-4	5	7	38	3
Cc1cc(OCC(=O)N(C)C2CCCCC2)cc(C)c1Cl	9	-2	-2	37	26	-10	14	-5	nt	nt
CC(=O)Nc1cccc(-c2nc3ccccc3s2)c1	-24	2	3	76*	26	-14	6	-7	54	1
SMILES	CHO parental Ca	V1aR counter	OXTR agonist	OX1R antag-1	OX1R antag-2	OXTR potentiator	OX1R Fluo8 conf	CHO Ca triplic	OX1R HTRF confirm	CHO-K1 HTRF cnt
CN(CC(=O)Nc1ccc(Cl)c(C(F)(F)F)c1)C(=O)Cc1ccsc1	11	10	11	50*	28	-14	-3	-19	29	-23
Nc1cccc(C#Cc2ccc3c(=O)c4ccccc4oc3c2)c1	-33	-1	-1	72*	52*	-6	12	99*	49	8
CCCCn1c(-c2ccco2)nc2oc3ccccc3c(=O)c2c1=O	-19	-1	-1	10	-16	-2	nt	nt	nt	nt
O=C(Nc1cccc(S(=O)(=O)Nc2ccc(SC(F)F)cc2)c1)C1CCC1	6	8	8	17	37	-10	3	-2	nt	nt
Cc1ccc(NC(=O)CCSc2nnc(C)o2)cc1	-1	0	-1	37	-4	2	nt	nt	nt	nt
COc1ccccc1CCC(=O)OCC(=O)c1c(N)n(CC(C)C)c(=O)n(C)c1=O	18	12	11	49*	24	-16	40*	21	20	2
CCN(CC(=O)Nc1ccc2c(c1)OCCO2)C(=O)CCc1ccccc1Cl	-26	1	1	19	-24	-3	nt	nt	nt	nt
Cc1ccc(C)c(N(CC(=O)NC2CCCC2)C(=O)c2oc(C(C)(C)C)cc2C)c1	7	13	-1	63*	95*	-4	47*	-3	71*	2

Screens: PubChem BioAssay, The Scripps Research Institute Molecular Screening Center
